A selection: hits, their analogues and other compounds. The true share with any hit is near 0.72%.
mIAP inh = blocks mouse intestinal alkaline phosphatase; purified mouse IAP, CDP-Star luminescence, 30 min; inhibition, % at 10 µM; hit rate 0.2% among 330,000; AID 2806;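 active = inhibition of at least 40% at 10 µM in the primary screen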;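 also: plate controls were DMSO with enzyme for no effect and no enzyme wells for full effect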
hIAP block = human IAP inhibition; inhibition, % at 10 µM; AID 2544; hit rate 0.12% among 330,000; purified IAP, CDP-Star luminescence, 30 min; P09923;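 active = inhibition reaching a set limit with compound at 10 µM in the primary screen, cut at about 35% in these data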;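 also: plate controls were DMSO wells with enzyme for no effect and no-enzyme buffer wells for full effect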
Target sequence (P09923 whole entry, looked up): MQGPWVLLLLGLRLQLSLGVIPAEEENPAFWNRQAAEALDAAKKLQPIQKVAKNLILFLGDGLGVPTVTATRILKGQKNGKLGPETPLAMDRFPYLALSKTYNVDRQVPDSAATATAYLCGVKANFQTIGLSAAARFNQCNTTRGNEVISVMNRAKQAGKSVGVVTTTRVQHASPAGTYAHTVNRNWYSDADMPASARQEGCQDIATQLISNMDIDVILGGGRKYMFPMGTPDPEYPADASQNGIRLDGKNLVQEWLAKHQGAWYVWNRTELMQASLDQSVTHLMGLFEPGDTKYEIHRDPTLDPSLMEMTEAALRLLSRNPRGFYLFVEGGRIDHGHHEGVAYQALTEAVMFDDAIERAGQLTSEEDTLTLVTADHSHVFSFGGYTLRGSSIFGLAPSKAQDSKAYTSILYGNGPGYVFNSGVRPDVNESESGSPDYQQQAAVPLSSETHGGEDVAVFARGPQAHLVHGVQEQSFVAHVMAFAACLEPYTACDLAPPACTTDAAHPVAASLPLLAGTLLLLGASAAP
mIAP act = increases mouse intestinal alkaline phosphatase activity; muIAP, CDP-Star luminescence, 30 min; hits give high values; 1 = vehicle-only enzyme signal, 0 = enzyme-free wells; activation factor at 10 µM; hit rate 0.24% among 330,000; AID 2805;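 active = activation factor of at least 2 at 20 µM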
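also added = chemiluminescent substrate CDP-Star | test system = mouse IAP enzyme | signal = chemiluminescence readout | compound = DMSO-dissolved test compounds | incubation = 30 min at room temperature | benchmarks = DMSO wells, no-enzyme wells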
bIAP act = intestinal alkaline phosphatase (bovine) activation; purified bovine IAP, CDP-star luminescence, 30 min; hits give high values; fold of DMSO-control signal, blank-subtracted; activation factor at 20 µM; hit rate 0.17% among 200,000; AID 1016;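 active = activation factor of 2 or more at 20 µM, a signal rise over negative controls twice the positive control's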
hIAP activ = increases human intestinal alkaline phosphatase activity. AID 2524. purified human IAP, CDP-Star luminescence, 30 min; hits give high values; 1 = vehicle-only enzyme, 0 = enzyme-free background. activation factor at 10 µM. hit rate 0.16% among 330,000. P09923;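 active = activation factor of the enzyme at least 2-fold when tested at 20 µM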
bIAP inhibitor = intestinal alkaline phosphatase (bovine) inhibition. 190,000 tested, under 10 active. purified bovine IAP, CDP-star luminescence, 30 min. inhibition, % at 20 µM;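 active = over 50% inhibition of intestinal alkaline phosphatase at 20 µM in the single-dose screen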
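test system = bovine IAP enzyme | medium = DEA buffer 100 mM, pH 9.8, with MgCl2 1.0 mM, ZnCl2 0.02 mM | detection = luminescence | dosing = single compound dose of 20 µM, 2% DMSO final | incubation = 30 min reaction at room temperature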
hIAP act confirm = human IAP activation confirmation | hit rate 10% among 880 | purified IAP, CDP-Star luminescence, 30 min; hits give low values | AID 434926 | activation (%Activity, negative = activation), % at 8.3 µM | shares compounds with hIAP activ;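 active = at least twofold enzyme activation in any of six single-dose repeats, which the averaged readout prints as negative percent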
The depositor's hits bear a star.

Screening Cn1c(N)c(C(=O)CSc2n[nH]c(-c3ccccc3)n2)c(=O)n(C)c1=O returned mIAP inh -10.4, hIAP block -14.2, mIAP act 1.1 and hIAP activ 1.14.
Screening O=c1c2cc(O)c(O)cc2oc2cc(O)c(C3OC(CO)C(O)C(O)C3O)c(O)c12 (configuration not stated) returned mIAP inh 30.5, hIAP block 82.3*, mIAP act 0.695, hIAP activ 0.177 and hIAP act confirm -148.3*.
For CC(=O)NC(=S)Nc1ccccc1C(=O)Nc1ccccc1 the results were mIAP inh 20.8, hIAP block -149.6, mIAP act 0.792, bIAP act 1.4, hIAP activ 2.5*, bIAP inhibitor -39.9 and hIAP act confirm -31.1.
For Cc1cccc(NC(=S)NNC(=O)Cc2ccccc2)c1 the results were mIAP inh 20.6, hIAP block -3.6, mIAP act 0.794, bIAP act 1, hIAP activ 1.04 and bIAP inhibitor 3.5.
`COc1cccc(NC(=O)Nc2ccc(CC(=O)O)cc2)c1` gave mIAP inh 7.7, hIAP block -1.1, mIAP act 0.923, bIAP act 1, hIAP activ 1.01 and bIAP inhibitor -4.1.
Screening N#CCC(=O)NNC(=S)NC(=O)C(c1ccccc1)c1ccccc1 returned mIAP inh 9.5, hIAP block -53.0, mIAP act 0.905, bIAP act 1.6, hIAP activ 1.53 and bIAP inhibitor -64.3.
For Cc1ccc(NC(=O)CN(C(=O)N2CCN(C)CC2)S(=O)(=O)c2ccc(C)cc2)cc1 the results were mIAP inh 2.6, hIAP block 7.8, mIAP act 0.974 and hIAP activ 0.922.
CC(O)c1cccc(NC(=O)CCC(=O)O)c1 (configuration not stated) was read as mIAP inh -9.3, hIAP block 16.4, mIAP act 1.09, bIAP act 0.9, hIAP activ 0.836 and bIAP inhibitor 10.3.
For C#CCOCCOCCOCCNc1nc(N2CCN(C(=O)[C@H]([C@@H](C)CC)n3cc([C@@H](N)Cc4ccc(O)cc4)nn3)CC2)nc(N2CCN(C(=O)[C@H](Cc3cc4ccccc4[nH]3)n3cc([C@@H](N)C(C)CC)nn3)CC2)n1 (some centres not stated) the results were mIAP inh -39.0, hIAP block 20.1, mIAP act 1.39, bIAP act 1.6, hIAP activ 0.799 and bIAP inhibitor -59.0.
For COc1ccc(OC(=O)c2cccnc2)cc1 the results were mIAP inh 8.0, hIAP block 41.1*, mIAP act 0.92, bIAP act 0.9, hIAP activ 0.589, bIAP inhibitor 6.5 and hIAP act confirm 7.3.
CCOC(=O)c1cccnc1SCC(=O)N(C)c1ccccc1 was read as mIAP inh 0.8, hIAP block 38.9*, mIAP act 0.992, bIAP act 1, hIAP activ 0.611, bIAP inhibitor 1.2 and hIAP act confirm -64.0.
For CCCn1c(/C=C/c2ccccc2)nc2ccccc21 the results were mIAP inh 3.5, hIAP block -213.7, mIAP act 0.965, bIAP act 0.8, hIAP activ 3.14*, bIAP inhibitor 21.0 and hIAP act confirm 36.8.
`COC(=O)/C=C1/C(=O)N/C(=N\c2nc(C)cc(C)n2)N1c1ccc(OC)cc1` gave mIAP inh 5.5, hIAP block 16.4, mIAP act 0.945, bIAP act 1, hIAP activ 0.836 and bIAP inhibitor 2.4.
Screening CC1CC(C)CN(C(=O)CN2C(=O)NC3(CCCCCCC3)C2=O)C1 (configuration not stated) returned mIAP inh -13.6, hIAP block 10.5, mIAP act 1.14 and hIAP activ 0.895.
`COC(=O)/C=C1\N/C(=N/c2nc(C)c3cc(OC)ccc3n2)NC1=O` gave mIAP inh 0.6, hIAP block -154.1, mIAP act 0.994, hIAP activ 2.54* and hIAP act confirm -12.5.
`CCOc1ccccc1/C=C(\C#N)C(=O)NC1CC1` gave mIAP inh -8.1, hIAP block -11.4, mIAP act 1.08 and hIAP activ 1.11.
Screening Cn1ncc2c1ncn1nc(CCc3ccccc3)nc21 returned mIAP inh 7.9, hIAP block 38.8*, mIAP act 0.921, bIAP act 0.7, hIAP activ 0.612, bIAP inhibitor 29.0 and hIAP act confirm -18.2.
Cc1sc2ncn(CC(=O)N3CCN(c4ccccn4)CC3)c(=O)c2c1S(=O)(=O)N1CCC(C)CC1 was read as mIAP inh 3.2, hIAP block -1.8, mIAP act 0.968 and hIAP activ 1.02.
Screening C[C@@H](NC(=O)c1[nH]cnc1C(=O)Nc1nccs1)c1ccccc1 returned mIAP inh 2.6, hIAP block -123.9, mIAP act 0.974, hIAP activ 2.24* and hIAP act confirm 11.7.
`Nc1c(C(=O)N/N=C/c2cccnc2)oc2nc(-c3ccccc3)cc(-c3ccco3)c12` gave mIAP inh 7.2, hIAP block -0.6, mIAP act 0.928 and hIAP activ 1.01.
COc1cc(/C=C/C(=O)c2ccc(C)c([N+](=O)[O-])c2)cc(OC)c1O was read as mIAP inh 38.5, hIAP block 46.6*, mIAP act 0.615, bIAP act 0.9, hIAP activ 0.534, bIAP inhibitor 14.1 and hIAP act confirm 18.3.
For Cc1cccc(NC(=O)CCc2ccc(C)o2)c1 the results were mIAP inh 1.4, hIAP block 36.7*, mIAP act 0.986, bIAP act 1, hIAP activ 0.634, bIAP inhibitor -3.1 and hIAP act confirm -25.6.
`COc1ccccc1CNS(=O)(=O)c1ccc(Cl)s1` gave mIAP inh -11.8, hIAP block -4.8, mIAP act 1.12 and hIAP activ 1.05.
Screening C#CCOCCOCCOCCNc1nc(N2CCN(C(=O)CCCCCCCCCCNC(=O)Cn3cc(C[C@@H](C)O)nn3)CC2)nc(N2CCN(C(=O)CCCCCCCCCCNC(=O)[C@H](CCCCN)n3cc(CCCC(=O)O)nn3)CC2)n1 returned mIAP inh -8.8, hIAP block -8.1, mIAP act 1.09 and hIAP activ 1.08.
`O=S(=O)(Nc1ccc2c(c1)OCCO2)c1cccs1` gave mIAP inh -8.7, hIAP block 4.8, mIAP act 1.09, bIAP act 0.9, hIAP activ 0.952 and bIAP inhibitor 9.3.
CCN(Cc1ccccc1)C(=O)Cn1c(=O)n(-c2ccc(OC)cc2OC)c(=O)c2c(C)c(C)sc21 was read as mIAP inh 5.1, hIAP block -1.5, mIAP act 0.949, bIAP act 1, hIAP activ 1.01 and bIAP inhibitor 2.4.
For CCc1ccc(C(=O)Nc2cc(C)on2)o1 the results were mIAP inh 3.5, hIAP block -2.2, mIAP act 0.965 and hIAP activ 1.02.
For CC(=O)NC(=S)NNC(=O)C(c1ccccc1)c1ccccc1 the results were mIAP inh -5.1, hIAP block -103.4, mIAP act 1.05, bIAP act 2*, hIAP activ 2.03*, bIAP inhibitor -98.9 and hIAP act confirm 7.2.

Bioassay records: PubChem BioAssay, Sanford-Burnham Center for Chemical Genomics
